From ChEMBL document CHEMBL1131382, “Structure-activity relationship of new growth inhibitors of Trypanosoma cruzi” (J Med Chem, 1998)
pIC50: −log10 of the molar value.

Columns and labels:
[1] = tested on: Trypanosoma cruzi; experiment: Concentration required to inhibit proliferation of the epimastigote form of Trypanosoma cruzi; format: functional, organism-based
Procedure, shortened: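 T. cruzi epimastigotes (Y strain) at 28 °C in brain–heart infusion (37 g/L) with hemin (20 mg/L) and 10% newborn calf serum; inoculum (2–3) × 10⁶ cells/mL, 1 mL. Drugs at 1, 10, 50 and 100 μg/mL, each in quadruplicate, with a drug-free control. Growth read as absorbance at 600 nm; percent inhibition from the change in absorbance of drug-treated versus control cultures between start and end.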

[2] = tested on: Trypanosoma cruzi; experiment: Growth inhibition of the intracellular Trypanosoma cruzi was measured by no. of parasites per 100 myoblasts (T. cruzi ) after time gap of 48 hr at the concentration of 2.5 ug/mL; format: functional
[3] = tested on: Trypanosoma cruzi; experiment: Growth inhibition of the intracellular Trypanosoma cruzi was measured by counting percentage of myoblasts with Trypanosoma cruzi parasite after time gap of 48 hr (with out compound); format: functional
[4] = tested on: Trypanosoma cruzi; experiment: Growth inhibition of the intracellular Trypanosoma cruzi was measured by counting no. of parasites per 100 myoblasts (T. cruzi ) after 24 h (absence of compound); format: functional
[5] = tested on: Trypanosoma cruzi; experiment: Growth inhibition of the intracellular Trypanosoma cruzi was measured by counting percentage of myoblasts with Trypanosoma cruzi parasite after 48 hr at the concentration of 1.0 (ug/mL); format: functional
[6] = tested on: Trypanosoma cruzi; experiment: Growth inhibition of the intracellular Trypanosoma cruzi was measured by counting percentage of myoblasts with Trypanosoma cruzi parasite after time gap of 72 hr at the concentration of 2.5 ug/mL; format: functional
[7] = tested on: Trypanosoma cruzi; experiment: Growth inhibition of the intracellular Trypanosoma cruzi was measured by no. of parasites per 100 myoblasts (T. cruzi ) after 72 hr at the concentration of 0.5 (ug/mL); format: functional
[8] = tested on: Trypanosoma cruzi; experiment: Growth inhibition of the intracellular Trypanosoma cruzi was measured by counting percentage of myoblasts with Trypanosoma cruzi parasite after 72 hr at the concentration of 1.0 (ug/mL); format: functional
[9] = tested on: Trypanosoma cruzi; experiment: Growth inhibition of the intracellular Trypanosoma cruzi was measured by no. of parasites per 100 myoblasts (T. cruzi ) after time gap of 72 hr (absence of compound); format: functional
[10] = tested on: Trypanosoma cruzi; experiment: Growth inhibition of the intracellular Trypanosoma cruzi was measured by counting percentage of myoblasts with Trypanosoma cruzi parasite after 48 hr at the concentration of 0.5 (ug/mL); format: functional
[11] = tested on: Trypanosoma cruzi; experiment: Growth inhibition of the intracellular Trypanosoma cruzi was measured by no. of parasites per 100 myoblasts (T. cruzi ) after time gap of 48 hr at the concentration of 5.0 ug/mL; format: functional
[12] = tested on: Trypanosoma cruzi; experiment: Growth inhibition of the intracellular Trypanosoma cruzi was measured by no. of parasites per 100 myoblasts (T. cruzi ) after 48 hr at the concentration of 1.0 (ug/mL); format: functional
[13] = tested on: Trypanosoma cruzi; experiment: Growth inhibition of the intracellular Trypanosoma cruzi was measured by counting percentage of myoblasts with Trypanosoma cruzi parasite after time gap of 48 hr at the concentration of 2.5 ug/mL; format: functional
[14] = tested on: Trypanosoma cruzi; experiment: Growth inhibition of the intracellular Trypanosoma cruzi was measured by counting percentage of myoblasts with Trypanosoma cruzi parasite after time gap of 48 hr at the concentration of 1.0 ug/mL; format: functional
[15] = tested on: Trypanosoma cruzi; experiment: Growth inhibition of the intracellular Trypanosoma cruzi was measured by no. of parasites per 100 myoblasts (T. cruzi ) after time gap of 72 hr at the concentration of 2.5 ug/mL; format: functional
[16] = tested on: Trypanosoma cruzi; experiment: Growth inhibition of the intracellular Trypanosoma cruzi was measured by counting percentage of myoblasts with Trypanosoma cruzi parasite after 72 hr (absence of compound); format: functional
[17] = tested on: Trypanosoma cruzi; experiment: Growth inhibition of the intracellular Trypanosoma cruzi was measured by no. of parasites per 100 myoblasts (T. cruzi ) after 48 hr at the concentration of 0.5 (ug/mL); format: functional
[18] = tested on: Trypanosoma cruzi; experiment: Growth inhibition of the intracellular Trypanosoma cruzi was measured by no. of parasites per 100 myoblasts (T. cruzi ) after 72 hr at the concentration of 0.1 (ug/mL); format: functional
[19] = tested on: Trypanosoma cruzi; experiment: Growth inhibition of the intracellular Trypanosoma cruzi was measured by counting percentage of myoblasts with Trypanosoma cruzi parasite after 72 hr at the concentration of 0.5 (ug/mL); format: functional
[20] = tested on: Trypanosoma cruzi; experiment: Growth inhibition of the intracellular Trypanosoma cruzi was measured by counting percentage of myoblasts with Trypanosoma cruzi parasite after 24 hr (absence of compound); format: functional
[21] = tested on: Trypanosoma cruzi; experiment: Growth inhibition of the intracellular Trypanosoma cruzi was measured by no. of parasites per 100 myoblasts (T. cruzi ) after time gap of 24 hr (with out compound); format: functional
[22] = tested on: Trypanosoma cruzi; experiment: Growth inhibition of the intracellular Trypanosoma cruzi was measured by no. of parasites per 100 myoblasts (T. cruzi ) after 72 hr at the concentration of 1.0 (ug/mL); format: functional
[23] = tested on: Trypanosoma cruzi; experiment: Growth inhibition of the intracellular Trypanosoma cruzi was measured by no. of parasites per 100 myoblasts (T. cruzi ) after 48 hr at the concentration of 0.1 (ug/mL); format: functional
[24] = tested on: Trypanosoma cruzi; experiment: Growth inhibition of the intracellular Trypanosoma cruzi was measured by counting percentage of myoblasts with Trypanosoma cruzi parasite after time gap of 72 hr at the concentration of 1.0 ug/mL; format: functional
[25] = tested on: Trypanosoma cruzi; experiment: Growth inhibition of the intracellular Trypanosoma cruzi was measured by counting percentage of myoblasts with Trypanosoma cruzi parasite after time gap of 72h( absence of compound); format: functional
[26] = tested on: Trypanosoma cruzi; experiment: Growth inhibition of the intracellular Trypanosoma cruzi was measured by counting percentage of myoblasts with Trypanosoma cruzi parasite after 48 hr (absence of compound); format: functional
[27] = tested on: Trypanosoma cruzi; experiment: Growth inhibition of the intracellular Trypanosoma cruzi was measured by no. of parasites per 100 myoblasts (T. cruzi ) after time gap of 72 hr at the concentration of 5.0 ug/mL; format: functional
[28] = tested on: Trypanosoma cruzi; experiment: Growth inhibition of the intracellular Trypanosoma cruzi was measured by counting percentage of myoblasts with Trypanosoma cruzi parasite after 48 hr at the concentration of 0.1 (ug/mL); format: functional
[29] = tested on: Trypanosoma cruzi; experiment: Growth inhibition of the intracellular Trypanosoma cruzi was measured by no. of parasites per 100 myoblasts (T. cruzi ) after time gap of 48 hr (with out compound); format: functional
[30] = tested on: Trypanosoma cruzi; experiment: Growth inhibition of the intracellular Trypanosoma cruzi was measured by counting percentage of myoblasts with Trypanosoma cruzi parasite after time gap of 24 hr (with out compound); format: functional
[31] = tested on: Trypanosoma cruzi; experiment: Growth inhibition of the intracellular Trypanosoma cruzi was measured by counting percentage of myoblasts with Trypanosoma cruzi parasite after time gap of 48 hr at the concentration of 5.0 ug/mL; format: functional
[32] = tested on: Trypanosoma cruzi; experiment: Growth inhibition of the intracellular Trypanosoma cruzi was measured by counting percentage of myoblasts with Trypanosoma cruzi parasite after 72 hr at the concentration of 0.1 (ug/mL); format: functional
[33] = tested on: Trypanosoma cruzi; experiment: Growth inhibition of the intracellular Trypanosoma cruzi was measured by no. of parasites per 100 myoblasts (T. cruzi ) after time gap of 72 hr at the concentration of 1.0 ug/mL; format: functional
[34] = tested on: Trypanosoma cruzi; experiment: Growth inhibition of the intracellular Trypanosoma cruzi was measured by counting percentage of myoblasts with Trypanosoma cruzi parasite after time gap of 72 hr at the concentration of 5.0 ug/mL; format: functional
[35] = tested on: Trypanosoma cruzi; experiment: Growth inhibition of the intracellular Trypanosoma cruzi was measured by no. of parasites per 100 myoblasts (T. cruzi ) after time gap of 48 hr at the concentration of 1.0 ug/mL; format: functional
[36] = tested on: Trypanosoma cruzi; experiment: Growth inhibition of the intracellular Trypanosoma cruzi was measured by counting no. of parasites per 100 myoblasts (T. cruzi ) after 48 hr (absence of compound); format: functional
[37] = tested on: Trypanosoma cruzi; experiment: Growth inhibition of the intracellular Trypanosoma cruzi was measured by no. of parasites per 100 myoblasts (T. cruzi ) after 72 hr (absence of compound); format: functional

C/C=C/Oc1ccc(Oc2ccccc2)cc1
pIC50 [1]: < 3.36

CCOC(=S)SCCOc1ccc(Oc2ccccc2)cc1
pIC50 [1]: 4.38

Brc1ccc(Oc2ccc(OCCOC3CCCCO3)cc2)cc1 (stereo not given)
pIC50 [1]: 4.07

C=CCOc1ccc(Oc2ccccc2)cc1Cl
pIC50 [1]: < 3.60

C=CCOc1ccc(Oc2ccccc2)cc1
pIC50 [1]: 3.66

CC(C)COC(=O)SCCOc1ccc(Oc2ccccc2)cc1
pIC50 [1]: 4.72

CCSC(=O)SCCOc1ccc(Oc2ccccc2)cc1
pIC50 [1]: 4.42

N#CSCCOc1ccc(Cc2ccccc2)cc1
pIC50 [1]: 4.87

C=CCOc1ccc(Oc2ccc(Br)cc2)cc1
pIC50 [1]: < 3.60

C=CCOc1ccc(Cl)cc1Cl
pIC50 [1]: 3.55

c1ccc(COc2ccc(OCCOC3CCCCO3)cc2)cc1 (stereo not given)
pIC50 [1]: 3.92

Clc1cc(Oc2ccccc2)ccc1OCCOC1CCCCO1 (stereo not given)
pIC50 [1]: 3.84

C=CCOc1ccc(Oc2ccccc2)cc1I
pIC50 [1]: 4.04

C=CCOc1ccc(Oc2ccc([N+](=O)[O-])cc2)cc1
pIC50 [1]: 3.64

CCOC(=O)SCCOc1ccc(Oc2ccccc2)cc1
pIC50 [1]: 4.82

C=CCOc1ccc(Oc2ccccc2)cc1[N+](=O)[O-]
pIC50 [1]: 3.73

Brc1cc(Oc2ccccc2)ccc1OCCOC1CCCCO1 (stereo not given)
pIC50 [1]: 4.17

C=CCSC(=S)OCCOc1ccc(Oc2ccccc2)cc1
pIC50 [1]: 4.02

N#CSCCCOc1ccc(Oc2ccccc2)cc1
pIC50 [1]: 5.46

c1ccc(Cc2ccc(OCCOC3CCCCO3)cc2)cc1 (stereo not given)
pIC50 [1]: 3.55

C=CCOc1ccc(Oc2ccc(Cl)cc2)cc1
pIC50 [1]: < 3.60

C=CCOc1ccc(Oc2ccccc2)cc1NC(C)=O
pIC50 [1]: 4.01

c1ccc(Oc2ccc(OCC3CS3)cc2)cc1 (stereo not given)
pIC50 [1]: 5.41

C=CCOc1ccc(Oc2ccc(C(=O)c3ccccc3)cc2)cc1
pIC50 [1]: < 3.48

N#CSCCOc1ccc(Oc2ccccc2)cc1
R [2]: 57%
Myoblasts with parasites [3]: 31.5%
R [4]: 91.8%
Myoblasts with parasites [5]: 19.3%
Myoblasts with parasites [6]: 17%
R [7]: 124.5%
Myoblasts with parasites [8]: 15%
R [9]: 733.5%
Myoblasts with parasites [10]: 18.3%
R [11]: 48%
R [12]: 69.3%
Myoblasts with parasites [13]: 20.3%
Myoblasts with parasites [14]: 20.5%
R [15]: 76.3%
Myoblasts with parasites [16]: 27.5%
R [17]: 98%
R [18]: 238%
Myoblasts with parasites [19]: 12.5%
Myoblasts with parasites [20]: 26%
pIC50 [1]: 5.66
R [21]: 85%
R [22]: 63.5%
R [23]: 218%
Myoblasts with parasites [24]: 16.3%
Myoblasts with parasites [25]: 24.8%
Myoblasts with parasites [26]: 21.5%
R [27]: 28%
Myoblasts with parasites [28]: 22%
R [29]: 270.5%
Myoblasts with parasites [30]: 38%
Myoblasts with parasites [31]: 19.8%
Myoblasts with parasites [32]: 15.5%
R [33]: 85.5%
Myoblasts with parasites [34]: 8.3%
R [35]: 59.3%
R [36]: 239.5%
R [37]: 578.5%

CCSC(=O)OC/C=C(\C)CCC=C(C)C
pIC50 [1]: 3.53

Clc1ccc(OCCOC2CCCCO2)c(Cl)c1 (stereo not given)
pIC50 [1]: 4.03

C=CCOc1ccc(Oc2ccccc2)cc1Br
pIC50 [1]: 3.74

N#CSCCOc1ccc(OCc2ccccc2)cc1
pIC50 [1]: 5.09

C=CCOc1ccc(Sc2ccccc2)cc1
pIC50 [1]: 3.49

CCSC(=O)OC/C=C(\C)CCC1OC1(C)C (stereo not given)
pIC50 [1]: < 3.42

CCNC(=O)SCCOc1ccc(Oc2ccccc2)cc1
pIC50 [1]: 4.77

C=CCOc1ccc(Oc2ccc(C(C)=O)cc2)cc1
pIC50 [1]: 3.52

CC1CS(=O)(=O)CCN1/N=C/c1ccc([N+](=O)[O-])o1 (stereo not given) [NIFURTIMOX]
R [4]: 80.25%
Myoblasts with parasites [5]: 14%
Myoblasts with parasites [8]: 12.5%
R [12]: 64.5%
Myoblasts with parasites [16]: 20%
Myoblasts with parasites [20]: 34.5%
pIC50 [1]: 5.07
R [22]: 70.5%
Myoblasts with parasites [26]: 16.25%
R [36]: 155%
R [37]: 321%
